Data from ChEMBL document CHEMBL2016433 (Bioorg Med Chem, 2012).
pIC50: −log10 of the molar value. Active and inactive are the calls of the source.

Assays:
[1] = tested on: U-937; test: Cytostatic against human U937 cells assessed as reduction in absolute number of total cells after 24 hrs by haemocytometry; assay type: functional, cell-based
Summary of the method: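 U937 cells, 5×10^4 per well in RPMI-1640 with 5% FBS, 2 mM L-glutamine and penicillin-streptomycin, were exposed to 1 in 10 serial dilutions from 100 µM to 1 µM (stocks 20 mM in DMSO or medium), or to vehicle, for 24 h at 37 °C in CO₂. Total cells were counted by haemocytometer; mean and SD of at least three determinations.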

[2] = tested on: U-937; test: Induction of apoptosis in human U937 cells after 24 hrs by acridine orange staining based microscopy; assay type: functional, cell-based
Summary of the method: (§1)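 U937 cells were treated for 24 h at 37 °C with 1–100 µM compound or vehicle, then stained with acridine orange. Over 600 cells were scored by fluorescence microscopy; apoptosis was defined as uniformly stained nuclei with chromatin condensation or nuclear fragmentation. Mean and SD of at least three determinations.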

[3] = tested on: U-937; test: Cytotoxicity against human U937 cells assessed as induction of cell death at 1 to 100 microM after 24 hrs by trypan blue exclusion method; assay type: functional, cell-based
[4] = tested on: U-937; test: Induction of cell death in human U937 cells assessed at 1 to 100 microM after 24 hrs by trypan blue exclusion method relative to untreated control; assay type: functional
Summary of the method: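 U937 cells (5×10^4 per well) exposed for 24 h at 37 °C, 5% CO₂ to 1 in 10 serial dilutions from 1 to 100 µM in RPMI-1640 with 5% FBS. Compounds came from 20 mM stocks in DMSO or medium. Controls got vehicle at equal amounts. Membrane-permeable cells were counted by trypan blue exclusion in a haemocytometer and expressed as percent. Mean and standard deviation from at least three determinations.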

[5] = tested on: PBMC; test: Induction of apoptosis in human PBMC cells assessed as hypodiploid nuclei after 24 hrs by propidium iodide based flow cytometry analysis; assay type: cell-based
[6] = tested on: PBMC; test: Induction of apoptosis in human PBMC cells assessed as hypodiploid nuclei at 1 uM after 48 hrs by propidium iodide based flow cytometry analysis (reference value: 4.7 %); assay type: cell-based
[7] = tested on: PBMC; test: Induction of apoptosis in human PBMC cells assessed as hypodiploid nuclei at 10 uM after 48 hrs by propidium iodide based flow cytometry analysis (reference value: 4.7 %); assay type: cell-based
[8] = tested on: PBMC; test: Induction of apoptosis in human PBMC cells assessed as hypodiploid nuclei at 50 uM after 48 hrs by propidium iodide based flow cytometry analysis (reference value: 4.7 %); assay type: cell-based
[9] = tested on: PBMC; test: Induction of apoptosis in human PBMC cells assessed as hypodiploid nuclei at 100 uM after 48 hrs by propidium iodide based flow cytometry analysis (reference value: 4.7 %); assay type: cell-based
[10] = tested on: U-937; test: Induction of apoptosis in human U937 cells assessed as hypodiploid nuclei after 24 hrs by propidium iodide based flow cytometry analysis; assay type: functional, cell-based
[11] = tested on: U-937; test: Induction of apoptosis in human U937 cells assessed as hypodiploid nuclei at 1 uM after 24 hrs by propidium iodide based flow cytometry analysis (reference value: 3.2%); assay type: functional
[12] = tested on: U-937; test: Induction of apoptosis in human U937 cells assessed as hypodiploid nuclei at 10 uM after 24 hrs by propidium iodide based flow cytometry analysis (reference value: 3.2%); assay type: functional
[13] = tested on: U-937; test: Induction of apoptosis in human U937 cells assessed as hypodiploid nuclei at 50 uM after 24 hrs by propidium iodide based flow cytometry analysis (reference value: 3.2%); assay type: functional
[14] = tested on: U-937; test: Induction of apoptosis in human U937 cells assessed as hypodiploid nuclei at 100 uM after 24 hrs by propidium iodide based flow cytometry analysis (reference value: 3.2%); assay type: functional
[15] = tested on: MOLT-3; test: Cytotoxicity against human MOLT3 cells assessed as cell viability after 24 hrs; assay type: functional, cell-based; settings: MOLT-3, 24 h
[16] = tested on: MOLT-3; test: Cytotoxicity against human MOLT3 cells after 24 hrs by trypan blue exclusion assay; assay type: functional
[17] = tested on: MOLT-3; test: Induction of apoptosis in human MOLT3 cells after 24 hrs by acridine orange staining based fluorescence microscopy; assay type: functional
Summary of the method: (§2)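 HeLa, MOLT-3 and THP-1 cells were treated with increasing concentrations for 24 h, then stained with acridine orange and more than 600 cells scored by fluorescence microscopy for condensed or fragmented nuclei. AC30 is the concentration giving 30% apoptotic cells, from a best-fit curve versus log concentration.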

[18] = tested on: THP-1; test: Cytotoxicity against human THP1 cells assessed as cell viability after 24 hrs; assay type: functional, cell-based; settings: THP-1, 24 h
[19] = tested on: THP-1; test: Cytotoxicity against human THP1 cells after 24 hrs by trypan blue exclusion assay; assay type: functional
[20] = tested on: THP-1; test: Induction of apoptosis in human THP1 cells after 24 hrs by acridine orange staining based fluorescence microscopy; assay type: functional; summary of the method: as §2
[21] = tested on: HT-29; test: Cytotoxicity against human HT-29 cells assessed as cell viability after 48 hrs; assay type: functional, cell-based; settings: HT-29, 48 h
Summary of the method: (§3)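 HT-29, HepG2 and MCF7 cells were treated in wells with increasing concentrations for 48 h at 37 °C, 5% CO₂. Total cell count was taken by haemocytometer. IC50 is the concentration inhibiting total count by 50%, from a best-fit curve of the value versus log concentration.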

[22] = tested on: HT-29; test: Cytotoxicity against human HT-29 cells after 48 hrs by trypan blue exclusion assay; assay type: functional
Summary of the method: (§4)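 Adherent HT-29, HepG2 and MCF7 cells were seeded in 96 wells with increasing concentrations and incubated 48 h at 37 °C, 5% CO₂. Trypan blue exclusion was done directly in the culture wells. CC30 is the concentration giving 30% cytotoxicity, from a best-fit curve versus log concentration.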

[23] = tested on: HT-29; test: Cytotoxicity against human HT-29 cells assessed as compound concentration causing 30% reduction in formazan product formation after 48 hrs by MTS assay; assay type: functional; settings: HT-29, 48 h
Summary of the method: (§5)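 HT-29, HepG2 and MCF7 cells were exposed to increasing concentrations for 48 h. MTS reagent was then added directly to the wells, incubated a further 4 h, and absorbance read at 490 nm. MAIC30 is the concentration reducing formazan formation by 30%, from a best-fit curve versus log concentration.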

[24] = tested on: HepG2; test: Cytotoxicity against human HepG2 cells assessed as cell viability after 48 hrs; assay type: functional, cell-based; settings: HepG2, 48 h; summary of the method: as §3
[25] = tested on: HepG2; test: Cytotoxicity against human HepG2 cells after 48 hrs by trypan blue exclusion assay; assay type: functional; summary of the method: as §4
[26] = tested on: HepG2; test: Cytotoxicity against human HepG2 cells assessed as compound concentration causing 30% reduction in formazan product formation after 48 hrs by MTS assay; assay type: functional; settings: HepG2, 48 h; summary of the method: as §5
[27] = tested on: MCF7; test: Cytotoxicity against human MCF7 cells assessed as cell viability after 48 hrs; assay type: functional, cell-based; settings: MCF7, 48 h; summary of the method: as §3
[28] = tested on: MCF7; test: Cytotoxicity against human MCF7 cells after 48 hrs by trypan blue exclusion assay; assay type: functional; summary of the method: as §4
[29] = tested on: MCF7; test: Cytotoxicity against human MCF7 cells assessed as compound concentration causing 30% reduction in formazan product formation after 48 hrs by MTS assay; assay type: functional; settings: MCF7, 48 h; summary of the method: as §5
[30] = tested on: U-937; test: Induction of apoptosis in human U937 cells at 100 uM after 24 hrs by acridine orange staining based microscopy; assay type: functional, cell-based; summary of the method: as §1

`CC(=O)OC[C@H]1O[C@@H](SSCc2cc(CSS[C@@H]3O[C@H](COC(C)=O)[C@@H](OC(C)=O)[C@H](OC(C)=O)[C@H]3OC(C)=O)cc(CSS[C@@H]3O[C@H](COC(C)=O)[C@@H](OC(C)=O)[C@H](OC(C)=O)[C@H]3OC(C)=O)c2)[C@H](OC(C)=O)[C@@H](OC(C)=O)[C@@H]1OC(C)=O` was tested, and the Activity [1] was “Dose-dependent effect”, the Activity [2] was “inactive” and the Activity [3] was “inactive”. For the same compound, the Activity [4] was 25%.
`CCc1c(CSS[C@@H]2O[C@H](CO)[C@@H](O)[C@H](O)[C@H]2O)c(CC)c(CSS[C@@H]2O[C@H](CO)[C@@H](O)[C@H](O)[C@H]2O)c(CC)c1CSS[C@@H]1O[C@H](CO)[C@@H](O)[C@H](O)[C@H]1O` was tested, and the Activity [2] was “inactive”, the Activity [3] was “Active” and the Activity [4] was 25%.
In the case of `CC(=O)OC[C@H]1O[C@@H](SSCc2cccc(CSS[C@@H]3O[C@H](COC(C)=O)[C@@H](OC(C)=O)[C@H](OC(C)=O)[C@H]3OC(C)=O)c2)[C@H](OC(C)=O)[C@@H](OC(C)=O)[C@@H]1OC(C)=O`, the Activity [1] was “Active”, the Activity [2] was “Active” and the Activity [3] was “Active”.
For `CC(=O)OC[C@H]1O[C@@H](SSCc2ccc(CSS[C@@H]3O[C@H](COC(C)=O)[C@@H](OC(C)=O)[C@H](OC(C)=O)[C@H]3OC(C)=O)cc2)[C@H](OC(C)=O)[C@@H](OC(C)=O)[C@@H]1OC(C)=O`, the Activity [3] was “Active”.
For `CC(=O)OC[C@H]1O[C@@H](SSCc2c(C)c(CSS[C@@H]3O[C@H](COC(C)=O)[C@@H](OC(C)=O)[C@H](OC(C)=O)[C@H]3OC(C)=O)c(C)c(CSS[C@@H]3O[C@H](COC(C)=O)[C@@H](OC(C)=O)[C@H](OC(C)=O)[C@H]3OC(C)=O)c2C)[C@H](OC(C)=O)[C@@H](OC(C)=O)[C@@H]1OC(C)=O`, the Activity [2] was “inactive”, the Activity [3] was “Active” and the Activity [4] was 25%.
`CC(=O)OC[C@H]1O[C@@H](SSCc2cccc(CSS[C@@H]3O[C@H](COC(C)=O)[C@H](OC(C)=O)[C@H](OC(C)=O)[C@H]3OC(C)=O)c2)[C@H](OC(C)=O)[C@@H](OC(C)=O)[C@H]1OC(C)=O` was tested, and the Activity [1] was “Active”, the Activity [2] was “Active” and the Activity [5] was “Non-toxic”. It also gave an Activity [6] of 4.9%, an Activity [7] of 7.4% and an Activity [8] of 30.9%. For the same compound, the Activity [9] was 31.2%, the Activity [10] was “Dose-dependent effect” and the Activity [11] was 3.1%. The Activity [12] was 4.2%, the Activity [13] was 51% and the Activity [14] was 91.2%. For the same compound, the pIC50 [15] was less than 4.00, the CC30 [16] was 54 µM and the AC30 [17] was 15 µM. For the same compound, the pIC50 [18] was less than 4.00, the CC30 [19] was greater than 100 µM and the AC30 [20] was 92 µM. For the same compound, the pIC50 [21] was 4.22, the CC30 [22] was greater than 100 µM and the IC30 [23] was 12 µM. The pIC50 [24] was 4.27, the CC30 [25] was 77 µM and the IC30 [26] was 41 µM. For the same compound, the pIC50 [27] was 4.38, the CC30 [28] was greater than 100 µM and the IC30 [29] was 61 µM. For the same compound, the Activity [3] was “Active” and the Activity [30] was “Active”.
